Screening data deposited in PubChem BioAssay by several laboratories.
hDAT+cocaine – changed hDAT dopamine uptake under cocaine IC80, either direction, primary screen, cocaine antagonist project, cell-based, LLC-PK1 hDAT, [14C]-dopamine uptake, MLSMR | Sodium-dependent dopamine transporter (Homo sapiens), Q01959 | LLC-PK1 hDAT cells, [14C]-dopamine uptake with cocaine IC80; actives deviate in either direction | B-score at 10 µM | 110,000 compounds, 1.3% hits | AID 449768, 2010;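 active = Z score or B-score, a plate-position-corrected score, falls beyond the plate's 99.7% confidence bounds, in either direction; inactive = both scores lie inside the 99.7% bounds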;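 also: scored against the spread of the other compound wells on the same plate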
D1 mod – D1 CRE-luciferase signal change, two-sided – cell-based, HEK293 D1, dopamine EC30, D1 allosteric modulator project, primary screen; D(1A) dopamine receptor (Homo sapiens), P21728; dopamine EC30 potentiation; actives deviate in either direction; B-score at 10 µM; 58,000 compounds, 5.9% hits;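 active = luminescence count or its row- and column-corrected plate score outside the 99.7% band of the plate's sample wells, on either side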
Target sequence (P21728 whole entry, looked up): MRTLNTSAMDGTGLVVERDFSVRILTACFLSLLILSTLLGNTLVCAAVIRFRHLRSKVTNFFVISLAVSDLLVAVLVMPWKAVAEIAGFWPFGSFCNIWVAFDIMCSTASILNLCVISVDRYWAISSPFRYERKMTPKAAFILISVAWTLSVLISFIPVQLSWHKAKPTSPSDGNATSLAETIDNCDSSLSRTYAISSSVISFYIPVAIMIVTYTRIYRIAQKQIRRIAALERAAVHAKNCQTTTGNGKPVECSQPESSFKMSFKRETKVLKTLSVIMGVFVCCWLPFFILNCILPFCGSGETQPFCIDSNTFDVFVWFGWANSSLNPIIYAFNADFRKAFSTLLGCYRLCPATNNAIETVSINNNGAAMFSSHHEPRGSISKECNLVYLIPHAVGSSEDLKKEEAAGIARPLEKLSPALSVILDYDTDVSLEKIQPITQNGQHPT
MMP13 inh – human MMP13 inhibitors, primary screen, biochemical, FRET peptide cleavage; Collagenase 3 (Homo sapiens), P45452; MMP-13 fTHP FRET cleavage, Mca fluorescence; inhibition, % at 4 µM; 65,000 compounds, 0.07% hits;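 active = inhibition above the mean of compound-free control plate wells plus 3 SD, cut at about 14% in these data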;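 also: 0% = DMSO wells and 100% = wells with reference MMP-13 inhibitor after basal subtraction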
Candida biofilm – clotrimazole potentiators killing Candida biofilms, primary screen, with clotrimazole, Alamar Blue; C. albicans biofilm + clotrimazole; AID 834, 2007; inhibition, % at 6 µM; 85,000 compounds, 0.14% hits;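 active = inhibition above 20%; inactive = inhibition below 20%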;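 also: preformed 24 hr biofilms exposed to compound for 48 hr; 0% = biofilm without compound and 100% = blank killed by clotrimazole plus chlorhexidine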
AP ELISA ortho – alternative complement pathway inhibitors, primary screen, biochemical, ELISA, human serum, orthogonally pooled compounds; LPS-coated ELISA, C3 deposition; tested in compound mixtures; inhibition, % at 5 µM; 62,000 compounds, 0.08% hits;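 active = inhibition above 30% in each of the two pooled mixtures holding the compound, so the lower value exceeds 30%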;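 also: 0% = serum in Mg-EGTA without compound and 100% = EDTA serum blank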
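Test system – human serum alternative complement pathway, C3 deposition on LPS-coated wells · Buffer or medium – diluted human serum in Mg2+-EGTA GVB++ · Compound dosing – 5 µM each compound, pools of ten, 50 µM per pool · Schedule – 1 h serum-compound exposure at 37 °C · Measured by – Anti-C3 ELISA, OD 450 nm · Read-out basis – percent inhibition of C3 deposition onto LPS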
* = called active by the depositor; · = no result shown. The entries come from a sample that favours hits as a whole.

SMILES | hDAT+cocaine | D1 mod | MMP13 inh | Candida biofilm | AP ELISA ortho
CN(C)S(=O)(=O)N(CC(=O)Nc1cccc(F)c1)c1ccccc1 | 0.7 | · | · | 3 | ·
Cc1cccc(-n2ncc3c(NCc4cccnc4)ncnc32)c1 | -0.028 | -5.1* | -19 | 6 | 13
CCN(CC)C(=O)Oc1ccc2c(=O)c(-c3ccc(OC)cc3)c(C)oc2c1 | 3.2* | 0.38 | -4 | 0 | 6
O=C(Nc1cccc(-c2cn3cccnc3n2)c1)c1ccco1 | 2.4 | -4* | -384 | 2 | 0
Cc1csc(SCC(=O)c2c(N)n(CC(C)C)c(=O)n(C)c2=O)n1 | 0.36 | · | · | 4 | ·
Cc1csc(C(C#N)C(=O)c2cc3ccccc3o2)n1 (stereo unspecified) | -0.65 | -3.8* | -1 | 7 | -4
c1csc(-c2ncc3ccccn23)c1 | 0.98 | -3.8* | -16 | 10 | 5
CCC(=O)Nc1ccc(NC(=O)c2cc3ccccc3o2)cc1 | -0.23 | -0.25 | 4 | 2 | 3
COC(=O)CSc1nnc(CNS(=O)(=O)c2ccc(Cl)cc2)n1C | -0.95 | · | · | 2 | ·
COC(=O)CSc1nc(C)cc(C(F)(F)F)c1C#N | -1.2 | · | · | 8 | ·
O=C(N[C@@H](Cc1ccccc1)C(=O)O)c1c(F)c(F)c(F)c(F)c1F | 0.6 | · | · | · | ·
COc1ccc2cc(Br)ccc2c1CC(=O)NC1CC(C)(C)NC(C)(C)C1 | 0.13 | · | · | 5 | ·
O=C(NC1CCCCCCC1)c1ccc2c(c1)OCO2 | 0.19 | -3.5* | 1 | 8 | -4
N=c1c2c(n(Cc3ccccc3)c3c1CCC3)CCC2 | -4.2* | -1.9 | 10 | 8 | -5
O=C1C=C(c2ccc(F)nc2)CCC1 | 0.44 | · | · | · | ·
Cc1nc(NCc2ccco2)c2c3c(sc2n1)CCC3 | 0.078 | -4.7* | -4 | -1 | -11
NS(=O)(=O)c1cccc(NC(=O)Cn2cnc3ccccc3c2=O)c1 | -0.027 | · | · | · | ·
Cc1cc(C)c2nc(N3CCC(C(=O)N4CCN(C(=O)c5ccco5)CC4)CC3)sc2c1 | 3.7* | · | · | 4 | ·
COc1ccccc1-c1cc(-c2ccccc2)nc(SC(C(N)=O)c2ccccc2)c1C#N (stereo unspecified) | -0.59 | · | · | · | ·
CCS(=O)(=O)n1nc(-c2ccco2)nc1SC | -0.036 | · | -2 | 7 | 4
CCOc1nc(C)ccc1-c1noc(CC)n1 | 0.59 | · | · | 5 | ·
O=C(NCc1ccco1)c1ccc2c(=O)n(Cc3ccco3)c(SCC(=O)N3CCCC3)nc2c1 | 2.2* | 0.23 | -1 | 7 | 19
O=S(=O)(c1ccccc1)c1nc(-c2cccs2)oc1NCCCn1ccnc1 | 2.5* | 1.3 | -1 | 3 | 7
Cc1noc(C)c1S(=O)(=O)Nc1ccc(C(=O)N2CCN(c3ccc(Cl)cc3)CC2)cc1 | · | -3.7* | 1 | · | -11
CCCNC(=O)c1cccc(Cn2nc(C)c(Br)c2C)c1 | 0.57 | -1.7* | 1 | 3 | 11
SMILES | hDAT+cocaine | D1 mod | MMP13 inh | Candida biofilm | AP ELISA ortho
Cc1nc(-c2cccc(S(=O)(=O)N3CCCCCC3)c2)cs1 | 2.3 | · | · | 2 | ·
Cc1ccc(S(=O)(=O)N=S(CC2CC2(Cl)Cl)CC2CC2(Cl)Cl)cc1 (stereo unspecified) | 0.66 | · | · | -1 | ·
CCOC(=O)NC(NC(=S)Nc1ccccc1[N+](=O)[O-])C(Cl)(Cl)Cl (stereo unspecified) | -3.5* | · | · | 5 | ·
CC(NC(=O)Cn1cnnn1)C12CC3CC(CC(C3)C1)C2 (stereo unspecified) | -3.3* | -0.88 | 1 | 10 | 20
COC(=O)c1ccc(OCC(=O)c2ccccc2OC)cc1 | -0.051 | · | · | -1 | ·
CC(C)(C)OC(=O)N1CCC[C@H]1c1nnc(SCc2ccc(Cl)cc2Cl)o1 | -2.1* | -1.3 | 5 | 4 | -2
CCOc1ccccc1COC(=O)c1cccc(-n2cnnn2)c1 | -0.96 | 10* | 3 | 8 | 21
CON=C1CCN(c2ncc(C(F)(F)F)cc2Cl)CC1 | -0.09 | · | · | · | ·
